Assay results collected from several papers.
Target: Homeodomain-interacting protein kinase 4 (HIPK4, Homo sapiens, UniProt Q8NE63)
Sequence (Q8NE63 1-616, as in one of the studies): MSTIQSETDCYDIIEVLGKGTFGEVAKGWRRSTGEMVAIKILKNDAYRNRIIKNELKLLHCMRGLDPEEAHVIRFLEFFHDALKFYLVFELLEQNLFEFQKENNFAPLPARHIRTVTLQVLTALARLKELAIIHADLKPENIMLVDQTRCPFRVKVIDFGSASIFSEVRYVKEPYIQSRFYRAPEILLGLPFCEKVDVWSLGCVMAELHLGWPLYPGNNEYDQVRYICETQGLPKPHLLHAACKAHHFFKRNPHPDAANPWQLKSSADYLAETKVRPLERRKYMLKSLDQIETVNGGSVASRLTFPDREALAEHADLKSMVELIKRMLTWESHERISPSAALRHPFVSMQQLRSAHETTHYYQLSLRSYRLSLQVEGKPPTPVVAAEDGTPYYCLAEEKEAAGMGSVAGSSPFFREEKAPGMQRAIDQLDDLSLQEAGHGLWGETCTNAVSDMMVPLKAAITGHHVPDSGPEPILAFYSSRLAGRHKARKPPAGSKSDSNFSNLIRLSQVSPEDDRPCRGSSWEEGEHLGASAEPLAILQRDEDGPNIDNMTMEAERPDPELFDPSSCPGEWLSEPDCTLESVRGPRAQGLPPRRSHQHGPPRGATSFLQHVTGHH

Compound	read-out	method	concentration	remaining binding
FC(F)(F)Oc1cccc(-c2cnc3ccc(-c4ccncc4)nn23)c1	cell-free assay	competition with immobilised ligand	5 µM	5.2%
F[C@@H]1CCN(c2nccc(-c3cnn4ncccc34)n2)C1	binding	–	1 µM	90%
COc1ccc2c(c1)O[C@@H](c1ccc(OC)c(OC)c1)C[C@H]2NC(=O)C1(c2ccc3c(c2)OC(F)(F)O3)CC1	cell-free assay	competition with immobilised ligand	1 µM	51%
CN(CCCC(F)(F)F)c1nccc(-c2cnn3ncccc23)n1	binding	–	1 µM	95%
O=C(O)[C@H]1[C@H](Cn2nnc3ccccc3c2=O)CC[C@@H]1C(=O)c1ccc(OCCC2CCOCC2)cc1	cell-free assay	competition with immobilised ligand	1 µM	100%
O=C(c1ccc(Nc2ncc(Cl)c(-c3ccc(Cl)s3)n2)cc1)N1CCC(N2CCCC2)CC1	binding	competition with immobilised ligand	1 µM	3.6%
c1cncc(-c2cccc(Nc3nccc(NC4CCCCC4)n3)c2)c1	binding	competition with immobilised ligand	10 µM	22%
COc1cnc(Nc2cccc(S(N)(=O)=O)c2)nc1N1CCN(c2ccccc2)CC1	binding	competition with immobilised ligand	1 µM	99%
O=c1nc(-c2ccccn2)sc2ccccc12	binding	competition with immobilised ligand	1 µM	85%
O=C(NCCCN1CCOCC1)c1ccc(Nc2nccc(-c3cc4ccccc4s3)n2)cc1	binding	competition with immobilised ligand	1 µM	5.8%
Cc1cnn2ncc(-c3ccnc(N(C)C)n3)c2c1	binding	–	1 µM	77%
Cc1cc(C)c(-n2ccn3nc(-c4cccnc4)cc23)cc1NC(=O)c1cc(C#N)cc(S(F)(F)(F)(F)F)c1	cell-free assay	competition with immobilised ligand	0.1 µM	95.6%
COc1ccnn2ncc(-c3ccnc(N(C)C)n3)c12	binding	–	1 µM	100%
CNC(=O)[C@@H]1CC[C@@H](n2c(-c3ccc4cnccc4c3)nc3ccc(C(=O)NCc4cccc(C(N)=O)c4)cc32)C1	binding	competition with immobilised ligand	1 µM	100%
C[C@H](c1ccnc(Nc2nc3ccc(-c4cc(N(C)C)ncn4)cc3[nH]2)c1)N1CCN(C(=O)CC(F)(F)F)CC1	cell-free assay	competition with immobilised ligand	0.1 µM	100%
COc1ncc2cc3ccccc3nc2c1C#N	cell-free assay	competition with immobilised ligand	5 µM	100%
N[C@H]1CCN(c2nccc(-c3cnn4ncccc34)n2)C1	binding	–	1 µM	33%
CN(C)CC#Cc1ccc(OCCCc2sc(N3CCc4cccc(C(=O)Nc5nc6ccccc6s5)c4C3)nc2C(=O)O)c(F)c1	cell-free assay	competition with immobilised ligand	1 µM	100%
O=C(NCC1CCOCC1)c1n[nH]cc1NC(=O)c1c(F)cccc1F	binding	competition with immobilised ligand	1 µM	78%
C[C@H]1CCN(c2nccc(-c3cnn4ncccc34)n2)C1	binding	–	1 µM	80%
Cc1cnc(Nc2ccc(C(=O)N3CCC(N4CCCC4)CC3)cc2)nc1-c1cc2ccccc2s1	binding	competition with immobilised ligand	1 µM	1.3%
CN(C)C(=O)Cn1cc(-c2nc([C@@](C)(c3ccc(-c4cnc(N)nc4)cc3)C3CC3)no2)cn1	cell-free assay	competition with immobilised ligand	1 µM	70%
